This is a sample that favours compounds with a hit; in the whole collection about 3.7% have one here.
Kir21 block: inhibitors of mouse Kir2.1 inward-rectifier potassium channel. P35561. HEK293-Kir2.1, FluxOR thallium flux fluorescence; hits give low values. B-score at 10 µM. 310,000 compounds, 0.85% hits. AID 1672;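 active = fluorescence ratio B-score at or below minus 3 SD of library scores, with starting-brightness B-score within 2 SD, cut at about -4.2 in these data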;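 note: channel flux triggered by added potassium and thallium sulfate stimulus; B-score of peak minus minimum fluorescence over baseline after thallium stimulus; more negative B-score means stronger Kir2.1 block with less thallium influx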
KCNK9 inh: inhibitors of human KCNK9 two-pore domain potassium channel; Q9NPC2; HEK293 KCNK9, FluxOR thallium flux fluorescence; hits give low values; B-score at 10 µM; 310,000 compounds, 1.2% hits;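 active = ratio B-score over 3 SD below the library mean, with starting fluorescence within 5 SD of its mean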;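 note: negative B-score means less thallium flux so channel inhibition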
KCNQ1 block: human KCNQ1 channel inhibition; CHO-K1 KCNQ1, FluxOR thallium flux fluorescence; hits give high values; B-score at 10 µM; 310,000 compounds, 1.3% hits; AID 2642;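 active = compounds whose thallium flux B-score, printed positive for inhibition, exceeds three library SD while starting fluorescence stays within three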;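 note: channel opened by potassium depolarization with thallium stimulus after 20 min compound exposure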
KCNQ1 pot: potentiates or activates the human KCNQ1 potassium channel | 310,000 compounds, 0.35% hits | B-score at 10 µM | AID 2648 | CHO-K1 KCNQ1, thallium flux FluxOR fluorescence; hits give high values;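 active = fluorescence ratio B-score, a plate-corrected score, at least three library SD, with initial intensity B-score within 5 SD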
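Schedule – 37 °C overnight plating, 90-min dark dye load, 20-min compound pretreatment · System – stable KCNQ1 CHO-K1 line · Probe or stimulus – thallium- and potassium-containing depolarizing buffer · Measured by – kinetic FluxOR fluorescence, 10 s baseline plus 110 s post-stimulus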
hERG protect: hERG (human) protection from proarrhythmic block. 310,000 compounds, 0.51% hits. CHO-hERG, FluxOR thallium flux, dofetilide IC70 present. activation (rescue from dofetilide block), less the hit threshold, % at 10 µM. AID 1511. Q12809;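 active = activation above the mean of controls blocked by dofetilide plus 5 SD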;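 note: thallium influx through hERG after potassium depolarization seen as dye fluorescence rise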
Target sequence (Q12809 whole entry, looked up): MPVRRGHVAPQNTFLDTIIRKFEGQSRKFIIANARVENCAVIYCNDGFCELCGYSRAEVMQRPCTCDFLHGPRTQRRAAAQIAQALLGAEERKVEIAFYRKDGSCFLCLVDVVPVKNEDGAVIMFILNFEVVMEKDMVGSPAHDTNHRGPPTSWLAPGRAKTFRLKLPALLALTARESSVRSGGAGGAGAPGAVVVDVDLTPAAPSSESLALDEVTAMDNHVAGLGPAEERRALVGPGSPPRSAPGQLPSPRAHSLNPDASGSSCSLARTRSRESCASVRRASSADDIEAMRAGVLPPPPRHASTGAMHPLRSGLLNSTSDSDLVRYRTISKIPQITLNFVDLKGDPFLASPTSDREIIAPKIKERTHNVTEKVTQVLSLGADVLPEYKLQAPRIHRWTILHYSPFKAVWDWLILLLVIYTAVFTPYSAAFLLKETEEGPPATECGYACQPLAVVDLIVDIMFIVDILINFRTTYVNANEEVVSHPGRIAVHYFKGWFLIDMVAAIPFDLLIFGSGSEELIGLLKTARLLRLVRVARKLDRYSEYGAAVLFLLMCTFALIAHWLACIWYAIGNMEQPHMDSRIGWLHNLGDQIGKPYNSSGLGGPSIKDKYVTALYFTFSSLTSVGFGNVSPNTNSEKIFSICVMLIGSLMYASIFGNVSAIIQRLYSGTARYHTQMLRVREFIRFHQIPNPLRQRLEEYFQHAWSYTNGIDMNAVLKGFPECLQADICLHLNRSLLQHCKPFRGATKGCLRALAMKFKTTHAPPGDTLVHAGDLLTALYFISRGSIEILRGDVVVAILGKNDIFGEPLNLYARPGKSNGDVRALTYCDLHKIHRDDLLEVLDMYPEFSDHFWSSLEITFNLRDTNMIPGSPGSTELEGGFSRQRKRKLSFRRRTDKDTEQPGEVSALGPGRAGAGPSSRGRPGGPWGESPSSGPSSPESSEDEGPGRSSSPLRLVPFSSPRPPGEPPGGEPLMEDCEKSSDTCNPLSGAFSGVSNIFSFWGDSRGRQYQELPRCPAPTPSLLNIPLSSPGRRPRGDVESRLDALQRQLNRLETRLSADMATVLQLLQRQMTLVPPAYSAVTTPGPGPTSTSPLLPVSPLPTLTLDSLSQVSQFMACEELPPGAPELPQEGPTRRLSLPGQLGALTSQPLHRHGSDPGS
KCNK3 inh: human KCNK3 channel inhibition, primary screen; O14649; CHO-KCNK3 thallium flux, FluxOR fluorescence; hits give low values; B-score at 10 µM; 340,000 compounds, 0.84% hits; AID 602410;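 active = B-score under library mean minus 4 SD, starting fluorescence ratio at most library mean plus 5 SD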;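 note: more negative B-score means stronger inhibition of thallium flux through KCNK3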
KCNK9 inh conf: human KCNK9 inhibitor confirmation; shares compounds with KCNK9 inh; HEK293 KCNK9 cells, FluxOR thallium flux fluorescence; inhibition, % at 10 µM; 4,900 compounds, 43% hits; AID 492992;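 active = thallium signal inhibited by more than 5 SD of the compound-free buffer control wells, on both duplicate plates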;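 note: 0% = assay buffer control wells without compound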
Kir21 sel: selectivity of KCNK9 modulators against mouse Kir2.1. 4,900 compounds, 4% hits. Kir2.1 cells, FluxOR thallium flux fluorescence. shares compounds with KCNK9 inh. inhibition, % at 10 µM;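 active = thallium signal drop more than 5 SD beyond the mean of the no-compound control wells, seen in both duplicate plates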;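 note: signal is fluorescence rise after thallium addition divided by baseline fluorescence; plate controls were assay buffer only for no effect and full block by chlorpromazine control for full effect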
HEK293 Tl ctr: second counter-screen for KCNK9 modulators: effect in non-induced cells; shares compounds with KCNK9 inh; non-induced KCNK9-HEK293, FluxOR thallium flux; inhibition, % at 10 µM; 4,900 compounds, 40% hits; AID 492997;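 active = thallium signal drop beyond 5 SD of the untreated control mean, on both duplicate plates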;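 note: plate controls were buffer only IC0 wells for no effect and SID17386958 at its maximal inhibitory level for full effect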
KCNK3 inh conf: confirmation of human KCNK3 two-pore domain potassium channel inhibitors; shares compounds with KCNK3 inh; ratio percent of control, % at 10 µM; CHO-KCNK3 thallium flux, FluxOR fluorescence; 0% buffer, 100% carvedilol maximal block; 2,400 compounds, 99% hits; AID 651638;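 active = ratio percent of control, averaged over triplicates, above buffer control mean plus 5 SD, cut at about 64% in these data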;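 note: ratio is the fluorescence rise from min to max over baseline after thallium stimulus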
KCNK3 noninduced: KCNK3 inhibitor counter-screen hit in non-induced cells. shares compounds with KCNK3 inh. non-induced KCNK3 parental cells, FluxOR thallium flux; hits give low values. thallium flux ratio (lower = more inhibition) at 10 µM. 2,400 compounds, 40% hits. AID 651747;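 active = thallium flux ratio, averaged over three wells, more than 5 SD below the buffer control mean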;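 note: host cells are CHO cells without KCNK3 induction; ratio is peak minus trough fluorescence over baseline then normalized to buffer controls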
An asterisk follows results filed as active.

CC(C)OC(=O)CSc1nc(Cc2ccccc2)nc2ccccc12 was read as Kir21 block -0.52, KCNK9 inh -15*, KCNQ1 block inactive, KCNQ1 pot inactive, hERG protect -24, KCNK3 inh -11*, KCNK9 inh conf 58%*, Kir21 sel 36%*, HEK293 Tl ctr 38%*, KCNK3 inh conf 97* and KCNK3 noninduced inactive.
For CC1=NN(C(=O)CSCc2ccccc2)C(O)(c2ccc(Cl)cc2)C1 (stereo not drawn) the results were Kir21 block -2.1, KCNK9 inh -13*, KCNQ1 block inactive, KCNQ1 pot inactive, hERG protect -5, KCNK3 inh -13*, KCNK9 inh conf 62%*, Kir21 sel inactive, HEK293 Tl ctr 34%*, KCNK3 inh conf 98* and KCNK3 noninduced inactive.
For O=C(Nc1ccc2c(c1)OCO2)c1c[nH]c(=O)n(-c2ccc(F)cc2)c1=O the results were Kir21 block 0.36, KCNK9 inh inactive, KCNQ1 block inactive, KCNQ1 pot inactive, hERG protect -9 and KCNK3 inh inactive.
CCOC(=O)c1ccc(NC(=O)CCSCCc2ccccn2)cc1 was read as Kir21 block 0, KCNK9 inh inactive, KCNQ1 block inactive, KCNQ1 pot inactive, hERG protect -7 and KCNK3 inh inactive.
O=C(OCc1ccc2c(c1)OCO2)c1cccc(S(=O)(=O)N2CCCCC2)c1 was read as Kir21 block 0.93, KCNK9 inh -19*, KCNQ1 block inactive, KCNQ1 pot inactive, hERG protect -8, KCNK3 inh -9.3*, KCNK9 inh conf 72%*, Kir21 sel inactive, HEK293 Tl ctr 30%*, KCNK3 inh conf 114* and KCNK3 noninduced inactive.
O=C(OCC(=O)N(CCc1ccccc1)Cc1ccccc1)c1ccccc1O was read as Kir21 block -0.62, KCNK9 inh -18*, KCNQ1 block 8*, KCNQ1 pot inactive, hERG protect -12, KCNK3 inh -12*, KCNK9 inh conf 74%*, Kir21 sel inactive, HEK293 Tl ctr 39%*, KCNK3 inh conf 118* and KCNK3 noninduced inactive.
Screening COC(=O)C1=C(C)NC(C)=C(C(=O)OC)C1c1ccc(-c2cc(Cl)ccc2Cl)o1 returned Kir21 block 0, KCNK9 inh -9.5*, KCNQ1 block inactive, KCNQ1 pot inactive, hERG protect -5, KCNK3 inh -9.7*, KCNK9 inh conf 38%*, Kir21 sel inactive, HEK293 Tl ctr 40%*, KCNK3 inh conf 127* and KCNK3 noninduced inactive.
For Cc1onc(-c2ccc(Cl)cc2)c1-c1ccnc(SCC(=O)Nc2ccc(C(C)C)cc2)n1 the results were Kir21 block -2.1, KCNK9 inh -9.6*, KCNQ1 block inactive, KCNQ1 pot inactive, hERG protect -5, KCNK3 inh -11*, KCNK9 inh conf 40%*, Kir21 sel inactive, HEK293 Tl ctr 29%*, KCNK3 inh conf 115* and KCNK3 noninduced inactive.
Screening COCC(=O)N[C@@H]1c2cc(OC)c(OC)cc2C[C@H]1OCc1ccccc1 returned KCNK3 inh inactive.
Nc1nnnn1/N=C/c1cccc(OCc2ccccc2Cl)c1 was read as Kir21 block 0.81, KCNK9 inh inactive, KCNQ1 block inactive, KCNQ1 pot inactive, hERG protect -9 and KCNK3 inh inactive.
COc1cccc(N=Nc2ccc(O)c3ncccc23)c1 was read as Kir21 block -0.46, KCNK9 inh inactive, KCNQ1 block inactive, KCNQ1 pot inactive, hERG protect 16*, KCNK3 inh inactive, KCNK9 inh conf inactive, Kir21 sel inactive and HEK293 Tl ctr inactive.
For O=C(NCc1cccs1)C1CC(=O)N(Cc2ccccc2)C1 (stereo not drawn) the results were KCNK3 inh inactive.
CCCCN(CCCC)S(=O)(=O)c1ccc(NC(=O)c2cccs2)cc1 was read as Kir21 block 0.2, KCNK9 inh -8.6*, KCNQ1 block inactive, KCNQ1 pot inactive, hERG protect -19, KCNK3 inh inactive, KCNK9 inh conf 48%*, Kir21 sel inactive, HEK293 Tl ctr 44%*, KCNK3 inh conf 121* and KCNK3 noninduced 0.15*.
Cc1cc(C)cc(C(=O)NC(CC(N)=O)c2ccc(N3CCC(Cc4ccccc4)CC3)c([N+](=O)[O-])c2)c1 (stereo not drawn) was read as Kir21 block -0.78, KCNK9 inh -13*, KCNQ1 block inactive, KCNQ1 pot inactive, hERG protect -5, KCNK3 inh inactive, KCNK9 inh conf 53%*, Kir21 sel inactive and HEK293 Tl ctr 36%*.
For N#Cc1ccc(-c2ccco2)nc1SCC(=O)c1ccc(Cl)cc1 the results were Kir21 block -1.8, KCNK9 inh -8.3*, KCNQ1 block inactive, KCNQ1 pot inactive, hERG protect -17, KCNK3 inh -13*, KCNK9 inh conf 44%*, Kir21 sel inactive, HEK293 Tl ctr 38%*, KCNK3 inh conf 146* and KCNK3 noninduced 0.14*.
`Cc1cc(C)c2c(c1)-c1c(ssc1=S)C(C)(C)N2C(=O)CSc1nncn1C` gave Kir21 block -3.8, KCNK9 inh inactive, KCNQ1 block inactive, KCNQ1 pot inactive, hERG protect -6 and KCNK3 inh inactive.
`Cc1cc(C)c2c3c(c(-c4ccccc4)n2n1)c(=O)n(C)c(=O)n3C` gave KCNK3 inh inactive.
